Reference: paper PMC9675722 (Cell chemical biology, 2022)
pEC50, pIC50, pKd: −log10 of the molar value.

How the values were obtained:
MOLT4 cells = test: global quantitative TMT MS proteomics in MOLT4 cells; assay type: cell-based, Human; conditions: MOLT4, 100 nM, 5 hours, ~7,700 proteins quantified
Outline: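 MOLT4 cells were treated for 5 h with test compound (250 nM, or 100 nM for one degrader) or DMSO (biological triplicate), then harvested by centrifugation. TMT-labelled tryptic peptides were analysed by LC-MS3 on an Orbitrap Fusion Lumos using a 190 min 6–27% acetonitrile gradient. Spectra were searched against Swissprot human. Proteins with ≥2 unique peptides were kept, and abundance relative to DMSO was computed by limma.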

[1] = test system: IL-6 stimulated MM.1S cells; test: IL-6-induced MM.1S proliferation; assay type: cell-based, Human; conditions: 500 nM and 1 μM, 5 nM IL-6, 3d
Outline: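 MM.1S cells at 10,000 cells/well were pre-treated for 5 h with test compound at 500 nM or 1 μM. Recombinant human IL-6 (5 nM) was then added. After 72 h, proliferation was read by CellTiter-Glo. Data are mean with standard deviation of three biological replicates.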

SNU-449 cells = test: CellTiter-Glo proliferation assay, SNU-449; assay type: cell-based, Human; conditions: Homo sapiens, SNU-449, 72 h, read-out: anti-proliferative EC50
IL-6 secretion = test: IL-6 ELISA, LPS-stimulated HUVECs; assay type: cell-based, Human; conditions: LPS 10 μg/mL 6 hours
Outline: (§1)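 HUVECs were seeded at 30,000–60,000 cells/well and pre-treated with test compound for 5 or 24 h. They were then stimulated with E. coli O111:B4 LPS at 10 μg/mL for 6 h. Secreted IL-6 or IL-8 in the supernatant was quantified by sandwich ELISA kits per the manufacturer. Statistics used two-way ANOVA with Bonferroni correction.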

ERK5 [2] = target: T1, ERK5 (Homo sapiens, UniProt Q13164); test: KdELECT biochemical binding assay
T1 sequence (Q13164 whole entry): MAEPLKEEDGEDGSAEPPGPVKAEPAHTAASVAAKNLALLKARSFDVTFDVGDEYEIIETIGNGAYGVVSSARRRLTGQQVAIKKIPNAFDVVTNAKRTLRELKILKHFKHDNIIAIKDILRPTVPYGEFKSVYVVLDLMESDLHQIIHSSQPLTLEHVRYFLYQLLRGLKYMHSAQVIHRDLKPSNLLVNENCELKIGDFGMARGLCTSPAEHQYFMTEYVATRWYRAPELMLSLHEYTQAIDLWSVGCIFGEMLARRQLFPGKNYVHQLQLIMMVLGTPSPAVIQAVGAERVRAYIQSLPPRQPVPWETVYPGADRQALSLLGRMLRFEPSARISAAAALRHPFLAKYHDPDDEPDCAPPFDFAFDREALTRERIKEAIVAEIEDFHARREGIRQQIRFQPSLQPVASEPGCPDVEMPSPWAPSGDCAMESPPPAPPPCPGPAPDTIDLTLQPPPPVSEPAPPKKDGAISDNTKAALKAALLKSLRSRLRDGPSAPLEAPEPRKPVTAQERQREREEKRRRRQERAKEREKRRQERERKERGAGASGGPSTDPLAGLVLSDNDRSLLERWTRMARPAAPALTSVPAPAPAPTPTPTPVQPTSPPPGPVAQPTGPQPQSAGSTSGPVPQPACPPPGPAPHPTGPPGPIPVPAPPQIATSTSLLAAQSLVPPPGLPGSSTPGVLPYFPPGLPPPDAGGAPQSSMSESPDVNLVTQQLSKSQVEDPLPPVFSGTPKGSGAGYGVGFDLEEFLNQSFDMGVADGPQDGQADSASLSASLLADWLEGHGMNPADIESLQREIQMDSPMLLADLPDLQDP
Outline: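 Binding constants to ERK5 were determined in an outsourced KdELECT kinase binding assay from an 11-point dose–response curve.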

BT-474 cells = test: CellTiter-Glo proliferation assay, BT-474; assay type: cell-based, Human; conditions: Homo sapiens, BT-474, 72 h, read-out: anti-proliferative EC50
MM.1S cells = test: CellTiter-Glo proliferation assay, MM.1S basal; assay type: cell-based; conditions: Homo sapiens, MM1.S, 72 h, read-out: anti-proliferative EC50
Outline: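 MM.1S cells, unstimulated, were grown in RPMI with 10% heat-inactivated FBS. They were plated at 500–1000 cells/well and exposed to test compound across a concentration series for 72 h. Viability was read by CellTiter-Glo luminescence. EC50 came from nonlinear regression curve fitting.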

BRD4 = BRD4 (Homo sapiens, UniProt O60885); test: BRD4 immunoblot in MOLT4 cells; assay type: cell-based; conditions: 5 hours
Outline: (§2)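 MOLT4 cells (RPMI, 10% heat-inactivated FBS, pen-strep, 37 °C, 5% CO2) were exposed to test compound at a range of concentrations for 5 h. Lysis was in M-PER with protease and phosphatase inhibitors, and lysates were BCA-normalised. Samples were run on 4–12% Bis-Tris gels and blotted to nitrocellulose. ERK5, BRD4, AURKA and actin antibodies were applied overnight at 4 °C. Detection was by IRDye secondaries. Blots are representative of 2–3 biological replicates.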

ERK5 [3] = target: T1, ERK5; test: ERK5 degradation in MOLT4 cells; assay type: cell-based; conditions: 5 hours, 5 μM or greater
panel of 750 cell lines = test: PRISM platform anti-proliferative screen; assay type: cell-based; conditions: read-out: IC50 values in PRISM screen
ERK5 [4] = target: T1, ERK5; test: ERK5 degradation in HUVECs; assay type: cell-based
Outline: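 HUVECs (pooled primary, in vascular cell basal medium with VEGF growth kit and pen-strep, 37 °C, 5% CO2) were treated with test compound for 5 or 24 h. Lysates were BCA-normalised and separated on 4–12% Bis-Tris gels, then transferred to nitrocellulose. ERK5 and actin were probed overnight at 4 °C with IRDye secondary detection. Blots are representative of 2 biological replicates.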

AURKA = target: T2, AURKA (Homo sapiens, UniProt O14965); test: AURKA immunoblot in MOLT4 cells; assay type: cell-based; conditions: 5 hours
T2 sequence (O14965 1-403): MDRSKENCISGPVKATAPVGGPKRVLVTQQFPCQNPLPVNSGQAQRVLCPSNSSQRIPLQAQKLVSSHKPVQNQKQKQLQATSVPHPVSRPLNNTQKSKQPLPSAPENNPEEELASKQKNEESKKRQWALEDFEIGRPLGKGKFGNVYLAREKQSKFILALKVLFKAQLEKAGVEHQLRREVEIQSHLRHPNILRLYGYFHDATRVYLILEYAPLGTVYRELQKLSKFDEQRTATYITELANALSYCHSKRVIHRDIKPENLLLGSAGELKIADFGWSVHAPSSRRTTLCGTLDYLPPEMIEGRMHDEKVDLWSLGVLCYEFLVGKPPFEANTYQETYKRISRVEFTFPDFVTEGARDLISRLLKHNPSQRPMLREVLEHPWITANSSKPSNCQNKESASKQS
Outline: as §2

IL-8 secretion = test: IL-8 ELISA, LPS-stimulated HUVECs; assay type: cell-based, Human; conditions: LPS 10 μg/mL 6 hours
Outline: as §1

panel of 468 kinases = test: scanMAX KINOMEscan selectivity panel; assay type: binding; conditions: 1 μM

In the case of `Cc1ncsc1-c1ccc([C@H](C)NC(=O)[C@@H]2C[C@@H](O)CN2C(=O)[C@@H](NC(=O)CCCCCN2CCN(c3ccc4c(C5CCN(C(=O)c6ccc(OC(F)(F)F)cc6N)CC5)ncnc4c3)CC2)C(C)(C)C)cc1` [INY-06-061, (2S,4R)-1-((S)-2-(6-(4-(4-(1-(2-amino-4-(trifluoromethoxy)benzoyl)piperidin-4-yl)quinazolin-7-yl)piperazin-1-yl)hexanamido)-3,3-dimethylbutanoyl)-4-hydroxy-N-((S)-1-(4-(4-methylthiazol-5-yl)phenyl)ethyl)pyrrolidine-2-carboxamide], the “proteins significantly downregulated, proteomics” value (MOLT4 cells) was “ERK5 (MAPK7) was the only protein whose abundance was significantly downregulated”, the “effect on IL-6-induced proliferation” value [1] was “no effect” and the pEC50 (SNU-449 cells) was under 4.70. The “IL-6 secretion upon LPS stimulation” value (IL-6 secretion; 5-hour pre-treatment) was “did not significantly suppress”, the “IL-6 secretion upon LPS stimulation” value (IL-6 secretion; 24-hour pre-treatment) was “no effect” and the pKd (ERK5 [2]) was 7.92. For the same compound, the pEC50 (BT-474 cells) was under 4.70, the pEC50 (MM.1S cells) was 5.22 and the BRD4 protein levels (BRD4) was “did not destabilize”. For the same compound, the “ERK5 degradation at high concentration (hook effect)” value (ERK5 [3]) was “diminished ERK5 degradation”, the pIC50 (panel of 750 cell lines) was under 6.00 and the ERK5 protein level (ERK5 [4]; 1 μM, 5-hour treatment) was “potent downregulation of ERK5”. For the same compound, the ERK5 degradation (ERK5 [4]; 24 hours) was “maintained for 24 hours”, the AURKA protein levels (AURKA) was “did not destabilize” and the “IL-8 secretion upon LPS stimulation” value (IL-8 secretion; 5-hour pre-treatment) was “did not significantly suppress”. The “IL-8 secretion upon LPS stimulation” value (IL-8 secretion; 24-hour pre-treatment) was “no effect”, the potential off-target kinases (panel of 468 kinases) was “weak inhibition of potential off-targets (AXL, CDK19, SgK110, CDKL2, and AURKC)” and the “biochemical selectivity profile across the kinome” value (panel of 468 kinases; 468 kinases) was “high selectivity for ERK5”.
